Reference: ChEMBL document CHEMBL3739314, “Discovery of Nanomolar Dengue and West Nile Virus Protease Inhibitors Containing a 4-Benzyloxyphenylglycine Residue” (J Med Chem, 2015)
Activity calls are given as the source filed them. The calls are words filed in the database; no cut-off is given here.

Key:
Trypsin (Homo sapiens) = Trypsin (Homo sapiens) (UniProt P07477+P07478+P35030); assay: Inhibition of trypsin (unknown origin) using Boc-Val-Pro-Arg-AMC as substrate at 25 uM preincubated with protein for 15 mins followed by substrate addition by continuous fluorimetric assay relative to control
[1] = Inhibition of Dengue virus serotype-2 NS2B-NS3 protease using 2-Abz-Nle-Lys-Arg-Arg-Ser-(3-NO2)-Tyr-NH2 as substrate preincubated with protein for 15 mins followed by substrate addition measured for 15 mins by FRET assay; design: species or system dengue virus type 2
Method in brief: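 DENV-2 NS2B-NS3 linked construct at 30 nM (15 nM in some cases), same pH 9 Tris buffer, 15 min preincubation and FRET read-out. Eight inhibitor concentrations spanned 0–1, 0–2, 0–6 or 0–50 μM, with substrate at 50 μM. IC50 was fitted from triplicates.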

[2] = biological target: Prothrombin (Homo sapiens) (UniProt P00734); assay: Inhibition of thrombin (unknown origin) using Boc-Val-Pro-Arg-AMC as substrate at 25 uM preincubated with protein for 15 mins followed by substrate addition measured for 10 mins by continuous fluorimetric assay relative to control
dengue virus type 2 = assay: Antiviral activity against Dengue virus serotype-2 infected in African green monkey Vero cells after 7 days by virus yield reduction assay; assay type: functional, organism-based
[3] = Cytotoxicity against human HuH7 cells infected with Dengue virus serotype-2 assessed as cell viability after 48 hrs by Cell-Titer-Glo luminescent viability assay; assay type: cell-based, Huh-7
Method in brief: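 Huh-7 cells (10^4/well) were seeded in DMEM + 10% FBS overnight, then infected with WT DENV-2 (MOI 1) in the presence of compound, triplicate per concentration. After 48 h at 37 °C, medium was replaced with fresh DMEM and viability was read by CellTiter-Glo luminescence. CC50 was determined.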

[4] = Retention time of compound by RP-HPLC analysis; assay type: physicochemical
West Nile virus = assay: Inhibition of West Nile virus NS2B-NS3 protease using 2-Abz-Gly-Leu-Lys-Arg-Gly-Gly-[…]-Tyr-NH2 as substrate at 50 uM preincubated with protein for 15 mins followed by substrate addition measured for 15 mins by FRET assay
Method in brief: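 Linked WNV NS2B-NS3 protease (150 nM) was preincubated 15 min with inhibitor (50 μM final) in 50 mM Tris-HCl pH 9, 10% ethylene glycol, 0.0016% Brij 58. […] Percent inhibition was taken from the slope relative to the no-inhibitor control, in triplicate.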

[5] = Inhibition of West Nile virus NS2B-NS3 protease using 2-Abz-Gly-Leu-Lys-Arg-Gly-Gly-[…]-Tyr-NH2 as substrate preincubated with protein for 15 mins followed by substrate addition measured for 15 mins by FRET assay
Method in brief: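 WNV NS2B-NS3 linked construct at 75 nM (40 nM in one case) in pH 9 Tris buffer, preincubated 15 min with eight inhibitor concentrations (ranges 0–1 up to 0–50 μM). Substrate was 50 μM, with FRET readout over 15 min. IC50 was fitted from triplicates.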

Structure (SMILES): N=C(N)NCCC[C@H](NC(=O)c1cc2ccsc2s1)C(=O)N[C@@H](CCCCN)C(=O)N[C@@H](C(N)=O)c1ccc(OCc2ccc(C(F)(F)F)cc2)cc1
- inhibition (Trypsin (Homo sapiens)): inactive
- IC50 [1]: 203 nM
- inhibition [2]: inactive
- EC50 (dengue virus type 2): 10500 nM
- CC50 at 48 h [3]: 48500 nM
- Retention_time [4]: 3.39 min
- inhibition (West Nile virus): 94.2%

Structure (SMILES): N=C(N)NCCC[C@H](NC(=O)c1cccs1)C(=O)N[C@@H](CCCCN)C(=O)N[C@@H](C(N)=O)c1ccc(OCC(=O)c2ccc(Br)cc2)cc1
- inhibition (Trypsin (Homo sapiens)): 59%
- IC50 [5]: 487 nM
- IC50 [1]: 148 nM
- inhibition [2]: inactive
- inhibition (West Nile virus): 99.4%

Structure (SMILES): N=C(N)NCCC[C@H](NC(=O)c1cc(-c2ccccc2)cs1)C(=O)N[C@@H](CCCCN)C(=O)N[C@@H](C(N)=O)c1ccc(OCc2c(Cl)cccc2Cl)cc1
- inhibition (Trypsin (Homo sapiens)): inactive
- IC50 [5]: 221 nM
- IC50 [1]: 129 nM
- inhibition [2]: inactive
- inhibition (West Nile virus): 98%

Structure (SMILES): N=C(N)NCCC[C@H](NC(=O)c1cccs1)C(=O)N[C@@H](CCCCN)C(=O)N[C@@H](C(N)=O)c1ccc(OCc2ccc(F)cc2)cc1
- inhibition (Trypsin (Homo sapiens)): inactive
- IC50 [5]: 216 nM
- IC50 [1]: 61 nM
- inhibition [2]: inactive
- inhibition (West Nile virus): 101%

Structure (SMILES): CC(C)(C)c1ccc(COc2ccc([C@@H](NC(=O)[C@H](CCCCN)NC(=O)[C@H](CCCNC(=N)N)NC(=O)c3sccc3Cl)C(N)=O)cc2)cc1
- inhibition (Trypsin (Homo sapiens)): inactive
- IC50 [1]: 121 nM
- inhibition [2]: inactive
- inhibition (West Nile virus): 85.2%

Structure (SMILES): N=C(N)NCCC[C@H](NC(=O)c1cc2sccc2s1)C(=O)N[C@@H](CCCCN)C(=O)N[C@@H](C(N)=O)c1ccc(OCc2ccccc2C(F)(F)F)cc1
- inhibition (Trypsin (Homo sapiens)): inactive
- IC50 [1]: 197 nM
- inhibition [2]: inactive
- inhibition (West Nile virus): 97.5%

Structure (SMILES): N=C(N)NCCC[C@H](NC(=O)c1cc2ccccc2s1)C(=O)N[C@@H](CCCCN)C(=O)N[C@@H](C(N)=O)c1ccc(OCc2ccccc2)cc1
- IC50 [1]: 451 nM
- inhibition [2]: < 30%
- EC50 (dengue virus type 2): 20400 nM
- CC50 at 48 h [3]: > 100000 nM
- Retention_time [4]: 3.13 min
- inhibition (West Nile virus): 97.1%

Structure (SMILES): N=C(N)NCCC[C@H](NC(=O)c1nccs1)C(=O)N[C@@H](CCCCN)C(=O)N[C@@H](C(N)=O)c1ccc(OCc2c(Cl)cccc2Cl)cc1
- inhibition (Trypsin (Homo sapiens)): inactive
- IC50 [5]: 166 nM
- IC50 [1]: 50 nM
- inhibition [2]: inactive
- inhibition (West Nile virus): 99.1%

Structure (SMILES): N=C(N)NCCC[C@H](NC(=O)c1cc2sccc2s1)C(=O)N[C@@H](CCCCN)C(=O)N[C@@H](C(N)=O)c1ccc(OCc2ccc(Cl)cc2)cc1
- inhibition (Trypsin (Homo sapiens)): inactive
- IC50 [1]: 170 nM
- inhibition [2]: inactive
- inhibition (West Nile virus): 93.8%

Structure (SMILES): N=C(N)NCCC[C@H](NC(=O)c1cc2ccccc2s1)C(=O)N[C@@H](CCCCN)C(=O)N[C@@H](C(N)=O)c1ccc(OCc2c(Cl)cccc2Cl)cc1
- inhibition (Trypsin (Homo sapiens)): inactive
- IC50 [1]: 183 nM
- inhibition [2]: inactive
- inhibition (West Nile virus): 95.9%

Structure (SMILES): N=C(N)NCCC[C@H](NC(=O)c1ccccc1)C(=O)N[C@@H](CCCCN)C(=O)N[C@@H](C(N)=O)c1ccc(OCc2ccc(C(F)(F)F)cc2)cc1
- IC50 [5]: 224 nM
- IC50 [1]: 69 nM
- inhibition [2]: < 30%
- inhibition (West Nile virus): 99.7%

Structure (SMILES): N=C(N)NCCC[C@H](NC(=O)c1ccc(-c2cccs2)s1)C(=O)N[C@@H](CCCCN)C(=O)N[C@@H](C(N)=O)c1ccc(OCc2ccccc2)cc1
- IC50 [5]: 430 nM
- IC50 [1]: 375 nM
- inhibition [2]: < 30%
- inhibition (West Nile virus): 100%

Structure (SMILES): N=C(N)NCCC[C@H](NC(=O)c1sccc1Cl)C(=O)N[C@@H](CCCCN)C(=O)N[C@@H](C(N)=O)c1ccc(OCc2ccc(Cl)cc2)cc1
- inhibition (Trypsin (Homo sapiens)): inactive
- IC50 [5]: 821 nM
- IC50 [1]: 120 nM
- inhibition [2]: inactive
- inhibition (West Nile virus): 99.3%

Structure (SMILES): COc1cccc(COc2ccc([C@@H](NC(=O)[C@H](CCCCN)NC(=O)[C@H](CCCNC(=N)N)NC(=O)c3nccs3)C(N)=O)cc2)c1
- inhibition (Trypsin (Homo sapiens)): inactive
- IC50 [5]: 273 nM
- IC50 [1]: 47 nM
- inhibition [2]: inactive
- inhibition (West Nile virus): 100%

Structure (SMILES): N=C(N)NCCC[C@H](NC(=O)/C=C/c1ccccc1)C(=O)N[C@@H](CCCCN)C(=O)N[C@@H](C(N)=O)c1ccc(OCc2ccccc2)cc1
- IC50 [5]: 561 nM
- IC50 [1]: 323 nM
- inhibition [2]: < 30%
- inhibition (West Nile virus): 99.7%

Structure (SMILES): N=C(N)NCCC[C@H](NC(=O)c1ccc(-c2ccccc2)s1)C(=O)N[C@@H](CCCCN)C(=O)N[C@@H](C(N)=O)c1ccc(OCc2ccccc2)cc1
- IC50 [5]: 360 nM
- IC50 [1]: 347 nM
- inhibition [2]: < 30%
- inhibition (West Nile virus): 100%

Structure (SMILES): N=C(N)NCCC[C@H](NC(=O)C1CC1)C(=O)N[C@@H](CCCCN)C(=O)N[C@@H](C(N)=O)c1ccc(OCc2ccccc2)cc1
- IC50 [5]: 1660 nM
- IC50 [1]: 805 nM
- inhibition [2]: < 30%
- inhibition (West Nile virus): 100%

Structure (SMILES): N=C(N)NCCC[C@H](NC(=O)c1cccs1)C(=O)N[C@@H](CCCCN)C(=O)N[C@@H](C(N)=O)c1ccc(OCc2ccccc2)cc1
- IC50 [5]: 296 nM
- IC50 [1]: 109 nM
- inhibition [2]: < 30%
- inhibition (West Nile virus): 98%

Structure (SMILES): N=C(N)NCCC[C@H](NC(=O)c1ccccc1)C(=O)N[C@@H](CCCCN)C(=O)N[C@@H](C(N)=O)c1ccc(OCC(=O)c2ccccc2)cc1
- IC50 [5]: 508 nM
- IC50 [1]: 486 nM
- inhibition [2]: < 30%
- inhibition (West Nile virus): 98.8%

Structure (SMILES): N=C(N)NCCC[C@H](NC(=O)c1cc(-c2ccccc2)cs1)C(=O)N[C@@H](CCCCN)C(=O)N[C@@H](C(N)=O)c1ccc(OCc2ccccc2)cc1
- IC50 [5]: 398 nM
- IC50 [1]: 304 nM
- inhibition [2]: < 30%
- inhibition (West Nile virus): 98.6%

Structure (SMILES): N=C(N)NCCC[C@H](NC(=O)c1cc2ccccc2s1)C(=O)N[C@@H](CCCCN)C(=O)N[C@@H](C(N)=O)c1ccc(OCc2ccccc2C(F)(F)F)cc1
- inhibition (Trypsin (Homo sapiens)): inactive
- IC50 [1]: 243 nM
- inhibition [2]: inactive
- inhibition (West Nile virus): 93.1%

Structure (SMILES): N=C(N)NCCC[C@H](NC(=O)c1ccccc1)C(=O)N[C@@H](CCCCN)C(=O)N[C@@H](C(N)=O)c1ccc(OCc2ccc(Cl)cc2)cc1
- IC50 [5]: 486 nM
- IC50 [1]: 143 nM
- inhibition [2]: < 30%
- inhibition (West Nile virus): 102%

Structure (SMILES): N=C(N)NCCC[C@H](NC(=O)c1ccc(Cl)s1)C(=O)N[C@@H](CCCCN)C(=O)N[C@@H](C(N)=O)c1ccc(OCc2ccc(Cl)cc2)cc1
- inhibition (Trypsin (Homo sapiens)): inactive
- IC50 [5]: 371 nM
- IC50 [1]: 111 nM
- inhibition [2]: inactive
- inhibition (West Nile virus): 99.6%

Structure (SMILES): N=C(N)NCCC[C@H](NC(=O)c1ccco1)C(=O)N[C@@H](CCCCN)C(=O)N[C@@H](C(N)=O)c1ccc(OCc2ccccc2)cc1
- IC50 [5]: 507 nM
- IC50 [1]: 479 nM
- inhibition [2]: < 30%
- inhibition (West Nile virus): 98.1%

Structure (SMILES): N=C(N)NCCC[C@H](NC(=O)c1cccs1)C(=O)N[C@@H](CCCCN)C(=O)N[C@@H](C(N)=O)c1ccc(OCc2ccc(Br)cc2)cc1
- inhibition (Trypsin (Homo sapiens)): inactive
- IC50 [5]: 150 nM
- IC50 [1]: 71 nM
- inhibition [2]: inactive
- inhibition (West Nile virus): 99.2%

Structure (SMILES): CC(C)(C)c1ccc(COc2ccc([C@@H](NC(=O)[C@H](CCCCN)NC(=O)[C@H](CCCNC(=N)N)NC(=O)c3cc4sccc4s3)C(N)=O)cc2)cc1
- inhibition (Trypsin (Homo sapiens)): inactive
- IC50 [5]: 15900 nM
- IC50 [1]: 157 nM
- inhibition [2]: inactive
- inhibition (West Nile virus): 94.1%
